Assays:
[1] = tested on: obese or overweight subjects; test: Clinical study: treatment-emergent adverse events, tolerability and withdrawals
[2] = tested on: obese or overweight subjects; type: in vivo, human
[3] = tested on: obese or overweight subjects; test: Clinical study: fasting lipoprotein and glycemic control parameters; type: in vivo, human; settings: enrollment to week 16, evaluable population, mean ± s.e., SEM
Procedure, shortened: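 Fasting glucose, insulin, lipids and HOMA-IR were taken as change from enrollment to week 16 after the 4-week amylin analogue lead-in with a 40% caloric-deficit diet. This was followed by randomized s.c. b.i.d. leptin analogue, amylin analogue, or both, and advice to keep a 20% caloric deficit. Evaluable subjects had completed week 16; values are mean ± s.e.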

[4] = type: in vivo, human; settings: week 16; metreleptin 5 mg b.i.d. s.c.
Procedure, shortened: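 Predose plasma leptin was measured at week 16 and expressed relative to enrollment concentration. Subjects received a leptin analogue at 5mg b.i.d. s.c., alone or with an amylin analogue at 360 μg b.i.d., each injected separately 15 min before morning and evening meals. Analysis covered the evaluable population; values are mean ± s.e.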

[5] = tested on: nonleptin-deficient obesity; settings: doses up to twofold those used in this study; and data on file, Amylin Pharmaceuticals, Inc.; cited from earlier work
[6] = ITT population, lead-in and postrandomization periods
[7] = evaluable population, LS mean ± s.e., SEM

In the case of “Metreleptin: recombinant methyl-human leptin (metreleptin)”, the Back pain [1, 6] is reported as 0 (0.0) n (%), the Constipation [1, 6] is reported as 1 (3.7) n (%) and the Diarrhea [1, 6] is reported as 0 (0.0) n (%). For the same substance, the Headache [1, 6] was 2 (7.4) n (%), the Hypersensitivity [1, 6] was 2 (7.4) n (%) and the Influenza [1, 6] was 1 (3.7) n (%). The “Injection site adverse events” value [1, 6] was 18 (66.7) n (%), the Nasopharyngitis [1, 6] was 2 (7.4) n (%) and the Nausea [1, 6] was 7 (25.9) n (%). For the same substance, the Streptococcal pharyngitis [1, 6] was 0 (0.0) n (%), the Vomiting [1, 6] was 2 (7.4) n (%) and the “Withdrew during randomized treatment, reason: Adverse event” value ([1]; through week 20, randomized/ITT population) was 3 (11) n (%). For the same substance, the “Overall rate of weight change” value ([2]; day 1 to week 20, evaluable population, LS mean ± s.e., SEM) was −0.16 ± 0.06 kg/week, the “Rate of weight change, Day 1 to week 12” value [2, 7] was −0.23 ± 0.06 kg/week and the “Rate of weight change, Week 12 to week 20” value [2, 7] was −0.02 ± 0.08 kg/week. For the same substance, the “Weight loss, percent of initial body weight over 24 weeks” value ([2]; evaluable, rounded figures of the discussion) was ~ 8%, the “Change in HOMA-IR” value [3] was −0.10 ± 0.29 and the Change in insulin ([3]; fasting serum) was −0.6 ± 1.1 μIU/ml. For the same substance, the “Change in HDL” value ([3]; fasting) was 1.7 ± 1.5 mg/dL, the “Change in LDL” value ([3]; fasting) was 1.1 ± 5.1 mg/dL and the “Change in blood glucose” value ([3]; fasting) was 0.7 ± 1.7 mg/dL. The “Change in total cholesterol” value ([3]; fasting) was 2.7 ± 5.8 mg/dL, the Change in triglycerides ([3]; fasting) was 5.7 ± 13.5 mg/dL and the “Increase of predose leptin concentrations over enrollment concentrations” value [4] was 13- to 16 fold. For the same substance, the “Weight loss in previous monotherapy trials” value [5] was “failed to show significant weight loss”.

From article PMC2754219 (Obesity (Silver Spring, Md.), 2009)
